eIF4E 4G PPI: inhibitors of eIF4E and eIF4G interaction in translation initiation; P63073+Q04637; TR-FRET eIF4E-eIF4GI(517-606) binding, 2 h; 0.37% of 220,000 active; inhibition, % at 21.7 µM;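 active = inhibition above about 30%, limit read from the data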
14-3-3 Bad inh: disrupts binding of bovine 14-3-3 zeta to phospho-Bad peptide. P63103. TR-FRET 14-3-3zeta/Dy647-pBad peptide displacement, 1 h. inhibition, % at 21.7 µM. 0.71% of 220,000 active. AID 781;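 active = inhibition above about 70%, limit read from the data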
Target sequence (P63103 whole entry, looked up): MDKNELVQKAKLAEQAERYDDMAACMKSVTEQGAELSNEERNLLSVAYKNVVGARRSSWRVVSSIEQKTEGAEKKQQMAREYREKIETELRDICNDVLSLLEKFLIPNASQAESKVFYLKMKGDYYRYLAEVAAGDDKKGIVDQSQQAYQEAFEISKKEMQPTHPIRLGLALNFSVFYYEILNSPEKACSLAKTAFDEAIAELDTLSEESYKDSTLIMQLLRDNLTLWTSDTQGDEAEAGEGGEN
EBV gp42 block: inhibitors of Epstein-Barr virus glycoprotein 42. Fluorescence polarization binding assay, mP read-out. inhibition, % (tested at 21.74 µM). 0.42% of 220,000 active. AID 1085
RBBP9 inh: human RBBP9 hydrolase inhibition | 0.2% of 220,000 active | O75884 | AID 1515 | recombinant RBBP9, FP-Rh probe fluorescence polarization | inhibition, % at 7.94 µM;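 active = inhibition above the campaign mean of all tested compounds plus 3 SD, cut at about 14% in these data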
Target sequence (O75884 whole entry, looked up): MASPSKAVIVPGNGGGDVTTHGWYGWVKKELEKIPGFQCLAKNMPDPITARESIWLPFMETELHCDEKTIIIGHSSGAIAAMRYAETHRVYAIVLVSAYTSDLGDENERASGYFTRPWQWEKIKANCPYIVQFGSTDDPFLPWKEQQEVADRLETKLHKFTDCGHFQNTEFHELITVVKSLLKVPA
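Test system – recombinant human RBBP9 · Input – RBBP9 2.5 µM in dispensing solution, pre-mixing · Medium – Tris buffer pH 8.0, NaCl, Pluronic · Schedule – preincubation 30 min plus labeling 45 min at 25 °C · Measured by – fluorescence polarization · Measure – % inhibition · Controls – DMSO and no-protein wells · Replicates – one well per compound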
PKD1 kinase inh: blocks activity of human protein kinase D1; Q15139; inhibition, % (no concentration beside the values); PKD1 kinase fluorescence polarization assay; 0.056% of 200,000 active
Large screens that a line does not name were inactive; [ ] = dose if it differs, or a comment. Most compounds without a hit are left out; they make up all but 1.6% or so of the library. Cut-off read from the data, not from the text of the source, unless noted: active = inhibition above about 50%; inactive = the rest.

CC(=O)Nc1ccc2oc(C)nc2c1	none
COc1cc(N2CCCC2)ccc1C=O	none
COC(OC)c1ccc(C#N)c(SCc2ccc(C)cc2)n1	none (no result: PKD1 kinase inh)
Cn1c(C(C)(O)C(O)c2ccccc2)nc2ccccc21 (stereo unspecified)	eIF4E 4G PPI 88[fluorescence artefact?]
CC(C)C(NS(=O)(=O)c1ccc2c(c1)OCCCO2)C(=O)O (stereo unspecified)	none
O=C(c1cccnc1)C1CCCN(Cc2nc(Cc3ccccc3)no2)C1 (stereo unspecified)	none
O=C(c1cccnc1)N1CCN(Cc2cccc(Br)c2)CC1	14-3-3 Bad inh 71
Cc1ccc(C(=O)NCC(=O)NCCc2ccc(S(N)(=O)=O)cc2)s1	none (no result: PKD1 kinase inh)
CCC1(C)CC2(CCCN(CCC(=O)c3ccccc3)C2)CCO1 (stereo unspecified)	none
N#Cc1cccc(NC(=O)CSc2ccc3c4c(cccc24)C(=O)c2ccccc2-3)c1	EBV gp42 block 107
N#CC1CC(c2ccc([N+](=O)[O-])cc2)=NN1c1ccc([N+](=O)[O-])cc1 (stereo unspecified)	EBV gp42 block 94
Cc1ccc(-n2sc3ccccc3c2=O)cc1S(=O)(=O)N1CCCCC1	eIF4E 4G PPI 32
COc1cc2c(cc1NC(=O)CN1C(=O)NC3(CCc4ccccc43)C1=O)oc1ccccc12 (stereo unspecified)	EBV gp42 block 62
Cc1ccc(CN2CCN(Cc3nc4ccccc4nc3C)CC2CCO)cc1 (stereo unspecified)	none (no result: PKD1 kinase inh)
S=c1[nH]nc(-c2ccco2)n1/N=C/c1ccccc1Cl	none
Cc1sc(NC(=O)Cn2nc(C(F)(F)F)cc2C)c(C(=O)OC(C)C)c1C	eIF4E 4G PPI 31
O=C1NC(=S)N/C1=C/c1ccc(-c2c(Br)cc([N+](=O)[O-])cc2Br)o1	14-3-3 Bad inh 95[fluorescence artefact?]
O=c1c2cc(N3CCOCC3)ccc2[nH]c(=S)n1Cc1ccccc1Cl	none
O=C(NCCSCc1c(F)cccc1Cl)c1ccco1	none
O=C1NC(=S)N/C1=C/c1cccc([N+](=O)[O-])c1	none
Cc1cc(=O)oc2c3c4c(cc12)OCCN4CCC3	EBV gp42 block 65
CC(=O)N1CCN(CCN=CC2=C(O)CC(c3cccs3)CC2=O)CC1 (stereo unspecified)	none
CCCN(CC(=O)Nc1cc(Cl)cc(Cl)c1)CC(=O)Nc1ccc(F)c(F)c1F	none
CCc1cc2c(NCc3ccco3)ncnc2s1	14-3-3 Bad inh 87
CNC(=S)NNC(=O)c1sc(-c2cc(C)on2)nc1C	none (no result: PKD1 kinase inh)
Cc1nc2ncccn2c1-c1csc(Nc2ccccc2)n1	none
Cn1c(=O)c2ncn(CC(=O)NCCOCc3ccccc3Cl)c2n(C)c1=O	none
Cc1nn(-c2ccccc2)c(C)c1CN	none
CC(C)(C)c1cc(C(=O)NNc2cc(C(F)(F)F)ccc2Cl)n(Cc2ccccc2)n1	none (no result: PKD1 kinase inh)
O=C(Nc1cccc(S(=O)(=O)NC2=NCCCCC2)c1)c1cc(-c2ccncc2)nc2ccccc12	none
CC(C)CC1=NN2C(=N)/C(=C\c3coc4ccccc4c3=O)C(=O)N=C2S1	none
COc1ccccc1N1C(=O)C2C(C(=O)c3ccccc3)=NN(c3ccc(Br)cc3)C2C1=O (stereo unspecified)	EBV gp42 block 55 (no result: PKD1 kinase inh)
CCN(CC)c1ccc(N=Cc2c(C)[nH]c3ccccc23)cc1	eIF4E 4G PPI 32[fluorescence artefact?]
CCN(CC)C(=O)Oc1cc(=O)n2c3c(cccc13)CCC2	none
CN1CCN(CCCNC(=O)c2ccc(/C=C3\Sc4ccccc4N(Cc4ccc(F)cc4)C3=O)cc2)CC1	eIF4E 4G PPI 35, 14-3-3 Bad inh 74
Cc1[nH]c2ccccc2c1/C=N/n1cnnc1	none
C=CCSc1nc(NC)c2sccc2n1	none
CCCNC(=O)c1ccc2c(=O)c(O)c(-c3ccc(F)cc3)[nH]c2c1	eIF4E 4G PPI 98 (no result: RBBP9 inh, PKD1 kinase inh)
COc1ccc(N2CCN(C(c3ccccc3OC)c3nnnn3C3CCCC3)CC2)cc1 (stereo unspecified)	none
O=C(O)/C=C/c1cn(-c2ccccc2)nc1-c1ccc(-c2ccc([N+](=O)[O-])cc2)o1	EBV gp42 block 66 (no result: PKD1 kinase inh)
CNc1nc(-c2ccccc2)[n+](-c2ccc(C)cc2)s1	eIF4E 4G PPI 39
NC(=O)CCn1c2ccccc2c2ccccc21	none

High-throughput results as filed in PubChem BioAssay.
